Source: ChEMBL document CHEMBL2216748 (J Med Chem, 2012)
Values belong to the compound of their own block, whether it stands above or below them. The source made the active and inactive calls. No cut-off for these calls is given here.

Key:
[1] = Thermal stability of the compound; type: physicochemical
Summary of the method: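 Capture compound incubated 30 min native at 4 °C or denatured at 80 °C as thermal stress. Biological stress was 30 min in HepG2 lysate at 4 and 37 °C. UV irradiation for 10 and 30 min was checked for a single defined photoproduct.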

[2] = target: Prothrombin (Homo sapiens) (UniProt P00734); test: Binding affinity to human recombinant thrombin after 1 hr by Western blot analysis
Summary of the method: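 Purified human recombinant thrombin (2 μg) incubated with capture compound for 1 h at 4 °C, with or without preincubation with free drug as competitor. Sample UV-irradiated 10 min, captured on streptavidin beads, then analysed by silver-stained SDS-PAGE and by streptavidin-HRP blot to detect covalent biotinylation.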

[3] = target: Histamine N-methyltransferase (Homo sapiens) (UniProt P50135); test: Binding affinity to HNMT in human HepG2 cell lysate after 1 hr by capture compound based LC/MS analysis; type: cell-free
Histamine N-methyltransferase (Homo sapiens), sequence (P50135 whole entry): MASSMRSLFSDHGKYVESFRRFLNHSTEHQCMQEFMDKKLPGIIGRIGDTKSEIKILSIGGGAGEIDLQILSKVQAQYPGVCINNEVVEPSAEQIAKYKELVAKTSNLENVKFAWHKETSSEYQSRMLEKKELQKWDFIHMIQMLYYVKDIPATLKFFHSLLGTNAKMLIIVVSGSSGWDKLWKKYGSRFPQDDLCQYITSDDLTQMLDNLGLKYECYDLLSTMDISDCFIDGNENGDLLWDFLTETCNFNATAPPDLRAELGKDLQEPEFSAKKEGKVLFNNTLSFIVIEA
Summary of the method: (§1)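 Capture compound MS: 400 μg HepG2 or K562 lysate in capture buffer, precleared with streptavidin beads 30 min at 4 °C. Competition controls preincubated 30 min at 4 °C with free drug (10 μL of 1 mM). Capture compound (10 μL of 50 μM) equilibrated 1 h at 4 °C, UV-irradiated 10 min, streptavidin bead pulldown, on-bead trypsin digestion, nanoLC-MS/MS. Spectral counts compared capture vs competition (t test). HepG2 in quadruplicate, K562 in duplicate.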

[4] = target: T1, Hypoxia up-regulated protein 1 (Homo sapiens) (UniProt Q9Y4L1); test: Binding affinity to HYOU1 in human HepG2 cell lysate after 1 hr by capture compound based LC/MS analysis; type: cell-free; summary of the method: as §1
T1 sequence (whole entry): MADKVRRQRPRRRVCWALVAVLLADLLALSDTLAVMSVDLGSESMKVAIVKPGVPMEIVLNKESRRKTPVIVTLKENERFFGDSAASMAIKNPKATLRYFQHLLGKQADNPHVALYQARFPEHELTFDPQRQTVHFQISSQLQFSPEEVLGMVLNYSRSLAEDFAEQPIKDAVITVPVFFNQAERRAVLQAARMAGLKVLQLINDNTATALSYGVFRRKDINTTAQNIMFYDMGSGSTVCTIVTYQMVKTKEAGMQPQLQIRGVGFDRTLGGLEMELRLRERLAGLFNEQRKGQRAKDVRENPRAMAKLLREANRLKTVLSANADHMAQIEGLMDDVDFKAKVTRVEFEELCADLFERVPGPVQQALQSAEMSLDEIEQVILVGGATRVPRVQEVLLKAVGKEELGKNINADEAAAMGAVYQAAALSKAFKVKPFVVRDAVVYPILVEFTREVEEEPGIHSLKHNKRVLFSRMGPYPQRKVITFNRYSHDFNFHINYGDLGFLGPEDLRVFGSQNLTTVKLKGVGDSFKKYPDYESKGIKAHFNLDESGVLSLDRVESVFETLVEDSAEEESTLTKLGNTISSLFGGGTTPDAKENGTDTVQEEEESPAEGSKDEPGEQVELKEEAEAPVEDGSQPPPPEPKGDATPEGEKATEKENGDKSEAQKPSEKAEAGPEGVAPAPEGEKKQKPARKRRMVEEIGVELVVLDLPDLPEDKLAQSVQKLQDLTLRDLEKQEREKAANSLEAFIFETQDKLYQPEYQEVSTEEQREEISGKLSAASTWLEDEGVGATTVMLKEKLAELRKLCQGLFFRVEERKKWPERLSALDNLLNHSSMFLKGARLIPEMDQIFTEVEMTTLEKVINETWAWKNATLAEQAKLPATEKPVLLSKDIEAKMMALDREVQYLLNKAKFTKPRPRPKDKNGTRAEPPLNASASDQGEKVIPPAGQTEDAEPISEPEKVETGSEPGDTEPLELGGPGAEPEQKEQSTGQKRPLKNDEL

[5] = target: Heterogeneous nuclear ribonucleoproteins C1/C2 (Homo sapiens) (UniProt P07910); test: Binding affinity to HNRPC in human HepG2 cell lysate after 1 hr by capture compound based LC/MS analysis; type: cell-free; summary of the method: as §1
Heterogeneous nuclear ribonucleoproteins C1/C2 (Homo sapiens), sequence (P07910 whole entry): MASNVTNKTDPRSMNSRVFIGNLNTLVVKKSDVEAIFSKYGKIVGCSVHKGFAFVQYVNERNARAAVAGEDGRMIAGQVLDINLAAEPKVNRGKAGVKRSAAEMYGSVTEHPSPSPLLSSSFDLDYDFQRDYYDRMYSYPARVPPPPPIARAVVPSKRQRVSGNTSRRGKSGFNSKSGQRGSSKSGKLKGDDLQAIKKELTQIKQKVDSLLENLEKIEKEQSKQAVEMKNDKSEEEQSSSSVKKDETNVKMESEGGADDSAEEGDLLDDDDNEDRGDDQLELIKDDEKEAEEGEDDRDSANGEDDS

[6] = target: Adenosine kinase (Homo sapiens) (UniProt P55263); test: Binding affinity to ADK in human HepG2 cell lysate after 1 hr by capture compound based LC/MS analysis; type: cell-free; summary of the method: as §1
Adenosine kinase (Homo sapiens), sequence (P55263 2-362 limits assumed): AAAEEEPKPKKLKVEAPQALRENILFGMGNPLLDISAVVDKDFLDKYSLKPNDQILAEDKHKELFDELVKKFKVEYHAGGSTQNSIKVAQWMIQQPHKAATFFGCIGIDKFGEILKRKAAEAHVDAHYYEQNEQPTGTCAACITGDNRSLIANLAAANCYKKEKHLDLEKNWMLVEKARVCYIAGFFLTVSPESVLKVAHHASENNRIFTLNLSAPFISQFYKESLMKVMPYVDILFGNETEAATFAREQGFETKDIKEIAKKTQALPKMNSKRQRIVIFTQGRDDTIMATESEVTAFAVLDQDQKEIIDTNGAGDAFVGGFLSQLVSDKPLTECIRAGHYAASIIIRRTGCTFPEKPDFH

[7] = target: Histamine N-methyltransferase (Homo sapiens) (UniProt P50135); test: Binding affinity to HNMT in human K562 cell lysate after 1 hr by capture compound based LC/MS analysis; type: cell-free; summary of the method: as §1
[8] = target: T1, Hypoxia up-regulated protein 1 (Homo sapiens); test: Binding affinity to HYOU1 in human K562 cell lysate after 1 hr by capture compound based LC/MS analysis; type: cell-free; summary of the method: as §1
[9] = target: Heterogeneous nuclear ribonucleoproteins C1/C2 (Homo sapiens) (UniProt P07910); test: Binding affinity to HNRPC in human K562 cell lysate after 1 hr by capture compound based LC/MS analysis; type: cell-free; summary of the method: as §1
[10] = target: Adenosine kinase (Homo sapiens) (UniProt P55263); test: Binding affinity to ADK in human K562 cell lysate after 1 hr by capture compound based LC/MS analysis; type: cell-free; summary of the method: as §1
[11] = target: T2, Ribosyldihydronicotinamide dehydrogenase [quinone] (Homo sapiens) (UniProt P16083); test: (§2) Displacement of (S)-N4-(2-(4-(4-(4-methyl-3-(4-(pyridin-3-yl)pyrimidin-2-ylamino)phenylcarbamoyl)benzyl)piperazin-1-yl)ethyl)-N1-(15-oxo-19-((3aS,4S,6aR)-2-oxohexahydro-1H-thieno[3,4-d]imidazol-4-yl)-4,7,10-trioxa-14-azanonadecyl)-2-(4-(3-(trifluoromethyl)-3H-diazirin-3-yl)benzamido)succinamide from NQO2 in human K562 cell lysate after 1 hr by capture compound based LC/MS analysis; type: cell-free
T2 sequence (whole entry): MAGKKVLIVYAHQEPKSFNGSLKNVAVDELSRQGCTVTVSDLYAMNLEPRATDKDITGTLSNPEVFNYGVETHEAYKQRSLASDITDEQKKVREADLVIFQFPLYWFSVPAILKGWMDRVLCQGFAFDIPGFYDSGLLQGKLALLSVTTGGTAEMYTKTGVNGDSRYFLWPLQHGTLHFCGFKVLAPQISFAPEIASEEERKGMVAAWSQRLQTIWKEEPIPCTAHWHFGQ
Summary of the method: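 K562 lysate (400 μg, precleared) was preincubated with competitor (final 100 μM) for 30 min at 4 °C. Capture compound (final 5 μM) was added for 1 h at 4 °C, then UV-crosslinked 10 min. Proteins were pulled down on streptavidin beads and trypsin-digested on-bead for 16 h at 37 °C, then analysed by nanoLC-Orbitrap MS/MS. Spectral counts in capture versus competition were compared, with duplicate experiments.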

[12] = target: T2, Ribosyldihydronicotinamide dehydrogenase [quinone] (Homo sapiens); test: as §2, with “HepG2” for “K562”, “lysate at 100 uM” for “lysate”, “Western blot” for “capture compound based LC/MS”; type: cell-free
Summary of the method: (§3)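 Lysate (400 μg, precleared with streptavidin beads 30 min at 4 °C) in capture buffer was preincubated with competitor (final 100 μM) for 30 min at 4 °C. […] Streptavidin beads were added for 1 h at 4 °C, followed by anti-NQO2 (1:500) Western blot.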

[13] = target: T2, Ribosyldihydronicotinamide dehydrogenase [quinone] (Homo sapiens); test: as §2, with “lysate at 100 uM” for “lysate”, “Western blot” for “capture compound based LC/MS”; type: cell-free; summary of the method: as §3
[14] = target: T2, Ribosyldihydronicotinamide dehydrogenase [quinone] (Homo sapiens); test: (§4) Displacement of (S)-N4-(4-(3-(2-((4-carbamimidoylphenylamino)methyl)-1-methyl-N-(pyridin-2-yl)-1H-benzo[d]imidazole-5-carboxamido)propanamido)butyl)-N1-(15-oxo-19-((3aS,4S,6aR)-2-oxohexahydro-1H-thieno[3,4-d]imidazol-4-yl)-4,7,10-trioxa-14-azanonadecyl)-2-(4-(3-(trifluoromethyl)-3H-diazirin-3-yl)benzamido)succinamide from human recombinant NQO2 after 1 hr by silver staining-based SDS PAGE analysis
Summary of the method: (§5)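 Human recombinant NQO2 (1 μg) was preincubated 30 min at 4 °C with competitor, then capture compound was added at 5 μM final (competitors 100 μM final) and equilibrated 1 h at 4 °C. Samples were UV-irradiated 10 min, pulled down on streptavidin beads and resolved by silver-stained SDS-PAGE.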

[15] = target: T2, Ribosyldihydronicotinamide dehydrogenase [quinone] (Homo sapiens); test: Displacement of (S)-N4-(2-(4-(4-(4-methyl-3-(4-(pyridin-3-yl)pyrimidin-2-ylamino)phenylcarbamoyl)benzyl)piperazin-1-yl)ethyl)-N1-(15-oxo-19-((3aS,4S,6aR)-2-oxohexahydro-1H-thieno[3,4-d]imidazol-4-yl)-4,7,10-trioxa-14-azanonadecyl)-2-(4-(3-(trifluoromethyl)-3H-diazirin-3-yl)benzamido)succinamide from human recombinant NQO2 after 1 hr by silver staining-based SDS PAGE analysis; summary of the method: as §5
[16] = target: T3, Leucine-rich repeat-containing protein 59 (Homo sapiens) (UniProt Q96AG4); test: (§6) Displacement of 2-((R)-1-cyclohexyl-2-oxo-2-((S)-2-(4-(N-((S)-6,9,25-trioxo-29-((3aS,4S,6aR)-2-oxohexahydro-1H-thieno[3,4-d]imidazol-4-yl)-8-(4-(3-(trifluoromethyl)-3H-diazirin-3-yl)benzamido)-14,17,20-trioxa-5,10,24-triazanonacosyl)carbamimidoyl)benzylcarbamoyl)azetidin-1-yl)ethylamino)acetic acid from LRC59 in human HepG2 cell lysate after 1 hr by capture compound based LC/MS analysis; type: cell-free; summary of the method: as §1
T3 sequence (whole entry): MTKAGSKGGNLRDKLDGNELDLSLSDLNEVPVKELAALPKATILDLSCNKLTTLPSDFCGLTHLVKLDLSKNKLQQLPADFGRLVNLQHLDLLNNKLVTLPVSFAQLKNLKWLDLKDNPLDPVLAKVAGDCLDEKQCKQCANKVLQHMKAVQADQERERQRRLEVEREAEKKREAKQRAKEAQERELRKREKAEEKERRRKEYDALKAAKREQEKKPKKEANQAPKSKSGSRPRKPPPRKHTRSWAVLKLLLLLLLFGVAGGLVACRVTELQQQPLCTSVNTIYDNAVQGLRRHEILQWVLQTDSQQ

[17] = target: Vacuolar protein sorting-associated protein 35 (Homo sapiens) (UniProt Q96QK1); test: as §6, with “VPS35” for “LRC59”; type: cell-free; summary of the method: as §1
[18] = target: T4, Ribosyldihydronicotinamide dehydrogenase [quinone] (Homo sapiens, UniProt P16083); test: as §4, with “densitometric” for “silver staining-based SDS PAGE”
T4 sequence (P16083 whole entry): T2 sequence (whole entry)

[19] = target: T4, Ribosyldihydronicotinamide dehydrogenase [quinone]; test: Inhibition of human recombinant NQO2-mediated mitomycin C metabolism using NADH as cosubstrate incubated for 5 mins prior to NADH addition measured after 30 mins by spectrophotometric analysis
Summary of the method: (§7)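 NQO2 (0.5 μM) with mitomycin C (50 μM) and four inhibitor concentrations in 100 mM potassium phosphate pH 5.8, 5 min at room temperature. Increasing NADH was then added and A340 followed for 30 min at rt. Ki from Lineweaver–Burk, IC50 from competitive Michaelis–Menten kinetics. Two experiments, duplicate points each.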

[20] = target: T4, Ribosyldihydronicotinamide dehydrogenase [quinone]; test: Competitive inhibition of human recombinant NQO2-mediated mitomycin C metabolism using NADH as cosubstrate incubated for 5 mins prior to NADH addition measured after 30 mins by Michaelis-Menten plot analysis; summary of the method: as §7
[21] = Inhibition of human alpha thrombin using Boc-Val-Pro-Arg-AMC as substrate after 2 hrs by fluorometric analysis
Summary of the method: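 Human α-thrombin at 5.5 ng/mL final with Boc-Val-Pro-Arg-AMC (15 μM) in 50 mM Tris pH 7.5, 150 mM NaCl, 0.05% Tween 20. Compound tested as 16 two-fold dilutions in DMSO, 2.5 mM to 75 nM. Incubated 2 h at room temperature; fluorescence read at ex 355, em 460 nm for percent inhibition.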

Stability [1]: Stable | Activity [2]: inactive | Activity [3]: Active | Activity [4]: Active | Activity [5]: Active | Activity [6]: Active | Activity [7]: inactive | Activity [8]: inactive | Activity [9]: inactive | Activity [10]: inactive
SMILES: Cn1c(CNc2ccc(C(=N)NCCCCNC(=O)C[C@H](NC(=O)c3ccc(C4(C(F)(F)F)N=N4)cc3)C(=O)NCCCOCCOCCOCCCNC(=O)CCCC[C@@H]3SC[C@@H]4NC(=O)N[C@@H]43)cc2)nc2cc(C(=O)N(CCC(=O)O)c3ccccn3)ccc21

IC50 [18]: 1.5 µM | Ki [19]: 0.9 µM | IC50 [20]: 0.8 µM | IC50 [21]: 0.0012 µM
SMILES: CCOC(=O)CCN(C(=O)c1ccc2c(c1)nc(CNc1ccc(C(=N)N)cc1)n2C)c1ccccn1 [DABIGATRAN ETHYL ESTER]

Further lines, the compound ahead of its results:

SMILES: N=C(N)c1ccc(CNC(=O)[C@@H]2CCN2C(=O)[C@H](NCC(=O)NCCCCNC(=O)C[C@H](NC(=O)c2ccc(C3(C(F)(F)F)N=N3)cc2)C(=O)NCCCOCCOCCOCCCNC(=O)CCCC[C@@H]2SC[C@@H]3NC(=O)N[C@@H]32)C2CCCCC2)cc1
Stability [1]: Stable | Activity [2]: Active

SMILES: Cc1ccc(NC(=O)c2ccc(CN3CCN(C)CC3)cc2)cc1Nc1nccc(-c2cccnc2)n1
Activity [11]: Active | Activity [12]: Active | Activity [13]: Active | Activity [14]: Active | Activity [15]: Active

SMILES: N=C(N)c1ccc(CNC(=O)[C@@H]2CCN2C(=O)[C@H](NCC(=O)O)C2CCCCC2)cc1
Activity [16]: Active | Activity [17]: Active

SMILES: [H]/N=C(/N)c1ccc(NCc2nc3cc(C(=O)N(CCC(=O)O)c4ccccn4)ccc3n2C)cc1 [DABIGATRAN]
IC50 [18]: 11 µM | Ki [19]: 70 µM | IC50 [20]: > 10 µM
